Assay results reported in ChEMBL document CHEMBL3046803, “Synthesis and insecticidal activities of novel anthranilic diamides containing acylthiourea and acylurea” (2012).
In brackets after ≈: the same amount, converted by molar mass. Activity calls are given as the source filed them. No cut-off for these calls is given here.

Columns and labels:
Plutella xylostella [1] = experiment: Insecticidal activity against Plutella xylostella (diamondback moth) s-instar larvae infected in fresh cabbage leaves assessed as larvicidal activity at 20 mg/L measured 2 days post dose; type: functional
How it was run: (§1)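 Leaf-dip (spray) test: a 200 mg/L stock in DMF was diluted with distilled water. Cabbage leaf disks (6 × 2 cm) were sprayed for 3 s, dried, and placed individually in glass tubes. Each disk received 30 second-instar larvae. Mortality was scored at 2 days; triplicate.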

Culex pipiens pallens [2] = experiment: Insecticidal activity against Culex pipiens pallens (mosquito) fourth-instar larvae assessed as larvicidal activity at 0.5 mg/L measured 3 days post dose; type: functional
How it was run: (§2)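 Mosquito larvicidal test: compounds were dissolved in acetone and diluted with distilled water to the test concentrations.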

Culex pipiens pallens [3] = experiment: Insecticidal activity against Culex pipiens pallens (mosquito) fourth-instar larvae assessed as larvicidal activity at 2 mg/L measured 3 days post dose; type: functional; how it was run: as §2
Culex pipiens pallens [4] = experiment: Insecticidal activity against Culex pipiens pallens (mosquito) fourth-instar larvae assessed as larvicidal activity at 1 mg/L measured 3 days post dose; type: functional; how it was run: as §2
Mythimna separata [5] = experiment: Insecticidal activity against Mythimna separata (Oriental armyworm) fourth-instar larvae infected Zea mays leaves assessed as larvicidal activity at 5 mg/L measured 2 days post dose; type: functional
How it was run: (§3)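 Foliar application test: individual corn (Tangyu 10) leaves were placed on moistened filter paper in Petri dishes.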

Mythimna separata [6] = experiment: Insecticidal activity against Mythimna separata (Oriental armyworm) fourth-instar larvae infected Zea mays leaves assessed as larvicidal activity at 10 mg/L measured 2 days post dose; type: functional; how it was run: as §3
Mythimna separata [7] = experiment: Insecticidal activity against Mythimna separata (Oriental armyworm) fourth-instar larvae infected Zea mays leaves assessed as larvicidal activity at 20 mg/L measured 2 days post dose; type: functional; how it was run: as §3
Mythimna separata [8] = experiment: Insecticidal activity against Mythimna separata (Oriental armyworm) fourth-instar larvae infected Zea mays leaves assessed as larvicidal activity at 50 mg/L measured 2 days post dose; type: functional; how it was run: as §3
Mythimna separata [9] = experiment: Insecticidal activity against Mythimna separata (Oriental armyworm) fourth-instar larvae infected Zea mays leaves assessed as larvicidal activity at 100 mg/L measured 2 days post dose; type: functional; how it was run: as §3
Mythimna separata [10] = experiment: Insecticidal activity against Mythimna separata (Oriental armyworm) fourth-instar larvae infected Zea mays leaves assessed as larvicidal activity at 200 mg/L measured 2 days post dose; type: functional; how it was run: as §3
[11] = target: Voltage-dependent L-type calcium channel, putative (Pediculus humanus subsp. corporis) (UniProt E0VY79); experiment: Inhibition of voltage-dependent L-type calcium channel in Spodoptera exigua neurons assessed as peak calcium current at 0.1 mM measured 1 min post dose by electrophysiology method (reference value: 104.47 +/- 2.33%); set-up: scale not given: the % may be the effect or the level left
Chain of Voltage-dependent L-type calcium channel, putative (Pediculus humanus subsp. corporis) (E0VY79 as listed by the source): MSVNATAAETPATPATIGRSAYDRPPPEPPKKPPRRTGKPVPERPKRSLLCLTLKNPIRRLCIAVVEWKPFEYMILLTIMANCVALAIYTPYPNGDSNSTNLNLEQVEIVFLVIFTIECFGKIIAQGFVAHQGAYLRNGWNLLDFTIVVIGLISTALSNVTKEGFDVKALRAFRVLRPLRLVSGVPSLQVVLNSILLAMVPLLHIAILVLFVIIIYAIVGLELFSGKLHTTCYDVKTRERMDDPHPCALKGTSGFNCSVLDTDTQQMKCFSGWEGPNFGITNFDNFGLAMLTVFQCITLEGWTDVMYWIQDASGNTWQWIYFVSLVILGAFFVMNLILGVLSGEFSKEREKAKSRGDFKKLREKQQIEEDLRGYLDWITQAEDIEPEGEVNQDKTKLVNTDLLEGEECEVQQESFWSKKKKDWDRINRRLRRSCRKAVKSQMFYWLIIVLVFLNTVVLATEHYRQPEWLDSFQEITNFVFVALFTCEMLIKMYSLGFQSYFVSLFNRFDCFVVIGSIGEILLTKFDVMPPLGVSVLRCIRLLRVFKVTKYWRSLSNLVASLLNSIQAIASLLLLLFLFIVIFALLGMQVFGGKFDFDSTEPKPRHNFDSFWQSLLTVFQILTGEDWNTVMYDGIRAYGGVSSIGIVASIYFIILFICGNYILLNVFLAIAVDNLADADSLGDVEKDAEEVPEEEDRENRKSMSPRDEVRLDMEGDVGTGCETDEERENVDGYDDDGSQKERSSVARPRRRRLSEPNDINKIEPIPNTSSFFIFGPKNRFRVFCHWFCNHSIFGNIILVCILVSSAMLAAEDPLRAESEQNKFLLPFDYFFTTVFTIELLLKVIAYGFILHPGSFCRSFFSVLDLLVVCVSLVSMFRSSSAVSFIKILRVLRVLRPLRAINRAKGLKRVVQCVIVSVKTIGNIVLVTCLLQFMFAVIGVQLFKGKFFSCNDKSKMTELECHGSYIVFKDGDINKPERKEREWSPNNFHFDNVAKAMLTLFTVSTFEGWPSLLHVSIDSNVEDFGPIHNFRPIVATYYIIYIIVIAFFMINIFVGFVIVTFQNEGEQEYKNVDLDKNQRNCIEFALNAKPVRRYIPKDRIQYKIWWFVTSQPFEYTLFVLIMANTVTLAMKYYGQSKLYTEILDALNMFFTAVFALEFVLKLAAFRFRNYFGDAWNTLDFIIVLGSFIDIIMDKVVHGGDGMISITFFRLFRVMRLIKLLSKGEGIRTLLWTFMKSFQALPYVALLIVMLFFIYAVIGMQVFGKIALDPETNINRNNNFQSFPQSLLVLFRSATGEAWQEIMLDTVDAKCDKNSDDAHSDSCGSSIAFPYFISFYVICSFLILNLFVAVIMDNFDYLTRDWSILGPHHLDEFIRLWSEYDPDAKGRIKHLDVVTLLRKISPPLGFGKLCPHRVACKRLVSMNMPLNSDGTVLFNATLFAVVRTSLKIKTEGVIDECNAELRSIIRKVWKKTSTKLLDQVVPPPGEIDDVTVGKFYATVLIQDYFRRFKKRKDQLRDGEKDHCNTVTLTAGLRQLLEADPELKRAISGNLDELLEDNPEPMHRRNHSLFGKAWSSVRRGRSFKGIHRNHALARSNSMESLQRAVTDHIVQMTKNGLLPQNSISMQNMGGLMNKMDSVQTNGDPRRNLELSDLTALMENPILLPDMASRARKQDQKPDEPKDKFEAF

[12] = target: Voltage-dependent L-type calcium channel, putative (Pediculus humanus subsp. corporis) (UniProt E0VY79); experiment: Inhibition of voltage-dependent L-type calcium channel in Spodoptera exigua neurons assessed as peak calcium current at 0.1 mM measured 2 min post dose by electrophysiology method (reference value: 102.75 +/- 2.45%); set-up: scale not given: the % may be the effect or the level left
[13] = target: Voltage-dependent L-type calcium channel, putative (Pediculus humanus subsp. corporis) (UniProt E0VY79); experiment: Inhibition of voltage-dependent L-type calcium channel in Spodoptera exigua neurons assessed as peak calcium current at 0.1 mM measured 3 min post dose by electrophysiology method (reference value: 101.76 +/- 2.7%); set-up: scale not given: the % may be the effect or the level left
Plutella xylostella [14] = experiment: Insecticidal activity against Plutella xylostella (diamondback moth) s-instar larvae infected in fresh cabbage leaves assessed as larvicidal activity measured 2 days post dose; type: functional; conditions: 48 h; how it was run: as §1
[15] = target: Voltage-dependent L-type calcium channel, putative (Pediculus humanus subsp. corporis) (UniProt E0VY79); experiment: Inhibition of voltage-dependent L-type calcium channel in Spodoptera exigua neurons assessed as peak intracellular calcium level at 1000 mg/L measured 10 min post dose by calcium-imaging technique relative to initial untreated control; type: cell-based; set-up: scale not given: the % may be the effect or the level left
How it was run: (§4)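 S. exigua neurons were rinsed in physiological saline (pH 6.9). They were dye-loaded in the dark at 28 °C, either with 10 μM fluo-3-AM for 45 min in standard saline or with 5 μM fluo-5N for 5 h in EGTA Ca-free saline, then rinsed twice. [Ca²⁺]i was imaged on an inverted fluorescence microscope (40× oil, 488/530 nm) over 10 min. F/F₀ is relative to resting baseline; ≥6 repeats; mean ± SD.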

[16] = target: Voltage-dependent L-type calcium channel, putative (Pediculus humanus subsp. corporis) (UniProt E0VY79); experiment: Inhibition of voltage-dependent L-type calcium channel in Spodoptera exigua neurons assessed as peak calcium current at 0.1 mM measured 8 min post dose by electrophysiology method (reference value: 90.85 +/- 0.65%); set-up: scale not given: the % may be the effect or the level left
[17] = target: Voltage-dependent L-type calcium channel, putative (Pediculus humanus subsp. corporis) (UniProt E0VY79); experiment: Inhibition of voltage-dependent L-type calcium channel in Spodoptera exigua neurons assessed as peak calcium current at 0.1 mM measured 5 min post dose by electrophysiology method (reference value: 98.06 +/- 1.01%); set-up: scale not given: the % may be the effect or the level left
[18] = target: Voltage-dependent L-type calcium channel, putative (Pediculus humanus subsp. corporis) (UniProt E0VY79); experiment: Inhibition of voltage-dependent L-type calcium channel in Spodoptera exigua neurons assessed as peak calcium current at 0.1 mM measured 4 min post dose by electrophysiology method (reference value: 99.66 +/- 1.64%); set-up: scale not given: the % may be the effect or the level left
[19] = target: Voltage-dependent L-type calcium channel, putative (Pediculus humanus subsp. corporis) (UniProt E0VY79); experiment: Inhibition of voltage-dependent L-type calcium channel in Spodoptera exigua neurons assessed as peak calcium current at 0.1 mM measured 10 min post dose by electrophysiology method (reference value: 85.44 +/- 1.14%); set-up: scale not given: the % may be the effect or the level left
Plutella xylostella [20] = experiment: Insecticidal activity against Plutella xylostella (diamondback moth) s-instar larvae infected in fresh cabbage leaves assessed as larvicidal activity at 0.001 mg/L measured 2 days post dose; type: functional; how it was run: as §1
Plutella xylostella [21] = experiment: Insecticidal activity against Plutella xylostella (diamondback moth) s-instar larvae infected in fresh cabbage leaves assessed as larvicidal activity at 0.01 mg/L measured 2 days post dose; type: functional; how it was run: as §1
Plutella xylostella [22] = experiment: Insecticidal activity against Plutella xylostella (diamondback moth) s-instar larvae infected in fresh cabbage leaves assessed as larvicidal activity at 1 mg/L measured 2 days post dose; type: functional; how it was run: as §1
Plutella xylostella [23] = experiment: Insecticidal activity against Plutella xylostella (diamondback moth) s-instar larvae infected in fresh cabbage leaves assessed as larvicidal activity at 0.1 mg/L measured 2 days post dose; type: functional; how it was run: as §1
[24] = target: Voltage-dependent L-type calcium channel, putative (Pediculus humanus subsp. corporis) (UniProt E0VY79); experiment: Inhibition of voltage-dependent L-type calcium channel in Spodoptera exigua neurons assessed as change in […] calcium level at 1000 mg/L measured 10 min post dose by calcium-imaging technique; how it was run: as §4
[25] = target: Voltage-dependent L-type calcium channel, putative (Pediculus humanus subsp. corporis) (UniProt E0VY79); experiment: Inhibition of voltage-dependent L-type calcium channel in Spodoptera exigua neurons assessed as increase in intracellular calcium level at 1000 mg/L measured 10 min post dose by calcium-imaging technique; type: cell-based; how it was run: as §4
[26] = target: Voltage-dependent L-type calcium channel, putative (Pediculus humanus subsp. corporis) (UniProt E0VY79); experiment: Inhibition of voltage-dependent L-type calcium channel in Spodoptera exigua neurons assessed as peak calcium current at 0.001 mM measured 3 min post dose by electrophysiology method (reference value: 101.76 +/- 2.7%); set-up: scale not given: the % may be the effect or the level left
[27] = target: Ryanodien receptor (Spodoptera exigua) (UniProt H9CNL0); experiment: Inhibition of Ryanodine receptor in Spodoptera exigua neurons assessed as reduction in intracellular calcium level at 1000 mg/L pre-treated with 10 mg/ml heparin and 1 uM thapsigargin by calcium-imaging technique; type: cell-based
How it was run: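 Primary cultured S. exigua neurons were rinsed in saline, then loaded in the dark at 28 °C with 5 μM fluo-5N for 5 h in Ca-free saline (150 mM NaCl, 4 mM KCl, 2 mM MgCl₂, 2 mM EGTA, 10 mM HEPES, pH 6.9). They were treated with 10 mg/mL heparin for 20 min, then 1 μM thapsigargin for 10 min. Fluorescence was imaged (40× oil, 488/530 nm) and expressed as F/F₀.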

[28] = target: Voltage-dependent L-type calcium channel, putative (Pediculus humanus subsp. corporis) (UniProt E0VY79); experiment: Inhibition of voltage-dependent L-type calcium channel in Spodoptera exigua neurons assessed as change in peak calcium current at 0.001 mM at -70 mV holding potential measured 1 to 10 min post dose by electrophysiology method
[29] = target: Voltage-dependent L-type calcium channel, putative (Pediculus humanus subsp. corporis) (UniProt E0VY79); experiment: Inhibition of voltage-dependent L-type calcium channel in Spodoptera exigua neurons assessed as peak calcium current at 0.1 mM at -70 mV holding potential measured 10 min post dose by electrophysiology method
[30] = target: Voltage-dependent L-type calcium channel, putative (Pediculus humanus subsp. corporis) (UniProt E0VY79); experiment: Inhibition of voltage-dependent L-type calcium channel in Spodoptera exigua neurons assessed as peak calcium current at 0.1 mM at -70 mV holding potential measured 5 min post dose by electrophysiology method
[31] = target: Voltage-dependent L-type calcium channel, putative (Pediculus humanus subsp. corporis) (UniProt E0VY79); experiment: Inhibition of voltage-dependent L-type calcium channel in Spodoptera exigua neurons assessed as change in peak calcium current at 0.1 mM at -70 mV holding potential measured 1 min post dose by electrophysiology method
[32] = target: Voltage-dependent L-type calcium channel, putative (Pediculus humanus subsp. corporis) (UniProt E0VY79); experiment: Inhibition of voltage-dependent L-type calcium channel in Spodoptera exigua neurons assessed as peak calcium current at 0.001 mM measured 8 min post dose by electrophysiology method (reference value: 90.85 +/- 0.65%); set-up: scale not given: the % may be the effect or the level left
[33] = target: Voltage-dependent L-type calcium channel, putative (Pediculus humanus subsp. corporis) (UniProt E0VY79); experiment: Inhibition of voltage-dependent L-type calcium channel in Spodoptera exigua neurons assessed as peak calcium current at 0.001 mM measured 5 min post dose by electrophysiology method (reference value: 98.06 +/- 1.01%); set-up: scale not given: the % may be the effect or the level left
[34] = target: Voltage-dependent L-type calcium channel, putative (Pediculus humanus subsp. corporis) (UniProt E0VY79); experiment: Inhibition of voltage-dependent L-type calcium channel in Spodoptera exigua neurons assessed as peak calcium current at 0.001 mM measured 4 min post dose by electrophysiology method (reference value: 99.66 +/- 1.64%); set-up: scale not given: the % may be the effect or the level left
[35] = target: Voltage-dependent L-type calcium channel, putative (Pediculus humanus subsp. corporis) (UniProt E0VY79); experiment: Inhibition of voltage-dependent L-type calcium channel in Spodoptera exigua neurons assessed as peak calcium current at 0.001 mM measured 10 min post dose by electrophysiology method (reference value: 85.44 +/- 1.14%); set-up: scale not given: the % may be the effect or the level left

Row | Structure (SMILES) | Activity (Plutella xylostella [1]) [%] | Activity (Culex pipiens pallens [3]) [%] | Activity (Mythimna separata [5]) [%] | Activity (Mythimna separata [6]) [%] | Activity (Mythimna separata [7]) [%] | Activity (Mythimna separata [8]) [%] | Activity (Mythimna separata [9]) [%] | Activity (Mythimna separata [10]) [%] | Activity [11] [%] | Activity [12] [%] | Activity [13] [%] | Activity [15] [%] | Activity [16] [%] | Activity [17] [%] | Activity [18] [%] | Activity [19] [%] | Activity (Plutella xylostella [20]) [%] | Activity (Plutella xylostella [21]) [%] | Activity (Plutella xylostella [22]) [%] | Activity (Plutella xylostella [23]) [%] | also measured
1 | CNC(=O)c1cc(Cl)cc(C)c1NC(=O)c1cc(Br)nn1-c1ncccc1Cl [CHLORANTRANILIPROLE] | 100 | 100 | 100 | 100 | 100 | 100 | 100 | 100 | 89.6 | 74 | 69.6 | 123 | 44.3 | 55.8 | 63.4 | 39.7 | 100 | 100 | 100 | 100 | Activity (Culex pipiens pallens [2]): 100%; Activity (Culex pipiens pallens [4]): 100%; LC50 (Plutella xylostella [14]): 0.0123 ng/mL (≈ 0.0255 nM)
2 | CNC(=O)c1cc(Cl)cc(C)c1NC(=S)NC(=O)c1cc(C(F)(F)F)nn1-c1ncccc1Cl | 100 |  | 50 | 100 | 100 | 100 | 100 | 100 |  |  |  | 112 |  |  |  |  | 43 | 71 | 100 | 100 | inhibition [24]: inactive; Activity [25]: Active
3 | Cc1cc(Cl)cc(C(=O)NC(C)C)c1NC(=S)NC(=O)c1cc(Cl)nn1-c1ncccc1Cl |  | 40 | 40 | 100 | 100 | 100 | 100 | 100 | 91.5 | 84.1 | 80.7 | 117 | 61 | 70.2 | 74.4 | 54.7 |  |  |  |  | Activity [26]: 95.8%; inhibition [27]: Active; inhibition [24]: inactive; Activity [25]: Active; inhibition [28]: inactive; Activity [29]: -1.27 nanoampere; Activity [30]: -1.64 nanoampere; Activity [31]: 10 mV; Activity [32]: 81.2%; Activity [33]: 84.4%; Activity [34]: 90.1%; Activity [35]: 74.6%
